# Experimental data published in ChEMBL document CHEMBL1157776, “Synthesis, topoisomerase I and II inhibitory activity, cytotoxicity, and structure-activity relationship study of hydroxylated 2,4-diphenyl-6-aryl pyridines” (Bioorg Med Chem, 2010).
# Where a name gives a salt, the structure may show the parent alone.
# Test system: DU-145
# Assay: Cytotoxicity against human DU145 cells after 2 days by automatic ELISA reader system
# Type: functional, cell-based
# Conditions: DU-145, 48 h
# Method in brief: (§1)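 Cells seeded at 2–4 × 10⁴ per well and grown overnight in medium with 10% FBS, 5% CO₂, 37 °C. Compound added on day 2; on day 4 CCK-8 solution added and incubated a further 4 h. Absorbance read at 450 nm and fitted to a four-parameter logistic equation for IC₅₀.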
row,Structure (SMILES),IC50 [µM]
1,Oc1ccc(-c2cc(-c3ccccc3)cc(-c3ccccc3)n2)cc1,3
2,COc1cccc2c1C(=O)c1c(O)c3c(c(O)c1C2=O)C[C@@](O)(C(=O)CO)C[C@@H]3O[C@H]1C[C@H](N)[C@H](O)[C@H](C)O1 [DOXORUBICIN HYDROCHLORIDE],1
3,Oc1cccc(-c2cc(-c3ccccc3)nc(-c3ccsc3)c2)c1,11.7
4,Oc1cccc(-c2cc(-c3ccccc3)cc(-c3cccs3)n2)c1,18.9
5,Oc1ccc(-c2cc(-c3ccccc3)cc(-c3ccc(O)cc3)n2)cc1,22
6,Oc1ccc(-c2cc(-c3ccccc3)nc(-c3ccncc3)c2)cc1,2.2
7,Oc1ccccc1-c1cc(-c2ccccc2)cc(-c2ccccc2O)n1,8
8,Oc1ccc(-c2cc(-c3ccccc3)cc(-c3ccco3)n2)cc1,3.2
9,Oc1ccccc1-c1cc(-c2ccccc2)nc(-c2ccco2)c1,4.9
10,CC[C@@]1(O)C(=O)OCc2c1cc1n(c2=O)Cc2cc3ccccc3nc2-1 [CAMPTOTHECIN],0.4

# Test system: HCT-15
# Assay: Cytotoxicity against human HCT15 cells after 2 days by automatic ELISA reader system
# Type: functional, cell-based
# Conditions: HCT-15, 48 h
# Method in brief: as §1
row,Structure (SMILES),IC50 [µM]
1,Oc1ccc(-c2cc(-c3ccccc3)cc(-c3ccccc3)n2)cc1,3.7
2,COc1cccc2c1C(=O)c1c(O)c3c(c(O)c1C2=O)C[C@@](O)(C(=O)CO)C[C@@H]3O[C@H]1C[C@H](N)[C@H](O)[C@H](C)O1 [DOXORUBICIN HYDROCHLORIDE],1.2
3,Oc1cccc(-c2cc(-c3ccccc3)nc(-c3ccsc3)c2)c1,24.6
4,Oc1cccc(-c2cc(-c3ccccc3)cc(-c3cccs3)n2)c1,10.8
5,Oc1ccc(-c2cc(-c3ccccc3)cc(-c3ccc(O)cc3)n2)cc1,3
6,Oc1ccc(-c2cc(-c3ccccc3)nc(-c3ccncc3)c2)cc1,11.7
7,Oc1ccccc1-c1cc(-c2ccccc2)cc(-c2ccccc2O)n1,> 50
8,Oc1ccc(-c2cc(-c3ccccc3)cc(-c3ccco3)n2)cc1,3.5
9,Oc1ccccc1-c1cc(-c2ccccc2)nc(-c2ccco2)c1,2.5
10,CC[C@@]1(O)C(=O)OCc2c1cc1n(c2=O)Cc2cc3ccccc3nc2-1 [CAMPTOTHECIN],0.5

# Test system: HL-60
# Assay: Cytotoxicity against human HL60 cells after 2 days by automatic ELISA reader system
# Type: functional, cell-based
# Conditions: HL-60, 48 h
# Method in brief: as §1
row,Structure (SMILES),IC50 [µM]
1,Oc1ccc(-c2cc(-c3ccccc3)cc(-c3ccccc3)n2)cc1,1.4
2,COc1cccc2c1C(=O)c1c(O)c3c(c(O)c1C2=O)C[C@@](O)(C(=O)CO)C[C@@H]3O[C@H]1C[C@H](N)[C@H](O)[C@H](C)O1 [DOXORUBICIN HYDROCHLORIDE],0.7
3,Oc1cccc(-c2cc(-c3ccccc3)nc(-c3ccsc3)c2)c1,12
4,Oc1cccc(-c2cc(-c3ccccc3)cc(-c3cccs3)n2)c1,14.1
5,Oc1ccc(-c2cc(-c3ccccc3)cc(-c3ccc(O)cc3)n2)cc1,5.7
6,Oc1ccc(-c2cc(-c3ccccc3)nc(-c3ccncc3)c2)cc1,1.4
7,Oc1ccccc1-c1cc(-c2ccccc2)cc(-c2ccccc2O)n1,22.4
8,Oc1ccc(-c2cc(-c3ccccc3)cc(-c3ccco3)n2)cc1,3.3
9,Oc1ccccc1-c1cc(-c2ccccc2)nc(-c2ccco2)c1,1.9
10,CC[C@@]1(O)C(=O)OCc2c1cc1n(c2=O)Cc2cc3ccccc3nc2-1 [CAMPTOTHECIN],0.1

# Target: DNA topoisomerase 2-alpha (Homo sapiens) (UniProt P11388)
# Assay: Inhibition of human recombinant TOP2A-mediated relaxation of supercoiled Escherichia coli pBR322 DNA at 100 uM after 30 mins by transillumination
# Conditions: not given
# Method in brief: (§2)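 200 ng supercoiled pBR322 with topo II, ± compound, 30 °C for 30 min. Buffer was 10 mM Tris–HCl pH 7.9, 50 mM NaCl, 5 mM MgCl₂, 1 mM EDTA, 1 mM ATP, BSA. Stopped with 7 mM EDTA, then 1% agarose gel in TAE at 25 V for 4 h. Ethidium bromide stain, UV transillumination, supercoiled DNA quantitated.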
# Chain of DNA topoisomerase 2-alpha (Homo sapiens) (P11388 whole entry): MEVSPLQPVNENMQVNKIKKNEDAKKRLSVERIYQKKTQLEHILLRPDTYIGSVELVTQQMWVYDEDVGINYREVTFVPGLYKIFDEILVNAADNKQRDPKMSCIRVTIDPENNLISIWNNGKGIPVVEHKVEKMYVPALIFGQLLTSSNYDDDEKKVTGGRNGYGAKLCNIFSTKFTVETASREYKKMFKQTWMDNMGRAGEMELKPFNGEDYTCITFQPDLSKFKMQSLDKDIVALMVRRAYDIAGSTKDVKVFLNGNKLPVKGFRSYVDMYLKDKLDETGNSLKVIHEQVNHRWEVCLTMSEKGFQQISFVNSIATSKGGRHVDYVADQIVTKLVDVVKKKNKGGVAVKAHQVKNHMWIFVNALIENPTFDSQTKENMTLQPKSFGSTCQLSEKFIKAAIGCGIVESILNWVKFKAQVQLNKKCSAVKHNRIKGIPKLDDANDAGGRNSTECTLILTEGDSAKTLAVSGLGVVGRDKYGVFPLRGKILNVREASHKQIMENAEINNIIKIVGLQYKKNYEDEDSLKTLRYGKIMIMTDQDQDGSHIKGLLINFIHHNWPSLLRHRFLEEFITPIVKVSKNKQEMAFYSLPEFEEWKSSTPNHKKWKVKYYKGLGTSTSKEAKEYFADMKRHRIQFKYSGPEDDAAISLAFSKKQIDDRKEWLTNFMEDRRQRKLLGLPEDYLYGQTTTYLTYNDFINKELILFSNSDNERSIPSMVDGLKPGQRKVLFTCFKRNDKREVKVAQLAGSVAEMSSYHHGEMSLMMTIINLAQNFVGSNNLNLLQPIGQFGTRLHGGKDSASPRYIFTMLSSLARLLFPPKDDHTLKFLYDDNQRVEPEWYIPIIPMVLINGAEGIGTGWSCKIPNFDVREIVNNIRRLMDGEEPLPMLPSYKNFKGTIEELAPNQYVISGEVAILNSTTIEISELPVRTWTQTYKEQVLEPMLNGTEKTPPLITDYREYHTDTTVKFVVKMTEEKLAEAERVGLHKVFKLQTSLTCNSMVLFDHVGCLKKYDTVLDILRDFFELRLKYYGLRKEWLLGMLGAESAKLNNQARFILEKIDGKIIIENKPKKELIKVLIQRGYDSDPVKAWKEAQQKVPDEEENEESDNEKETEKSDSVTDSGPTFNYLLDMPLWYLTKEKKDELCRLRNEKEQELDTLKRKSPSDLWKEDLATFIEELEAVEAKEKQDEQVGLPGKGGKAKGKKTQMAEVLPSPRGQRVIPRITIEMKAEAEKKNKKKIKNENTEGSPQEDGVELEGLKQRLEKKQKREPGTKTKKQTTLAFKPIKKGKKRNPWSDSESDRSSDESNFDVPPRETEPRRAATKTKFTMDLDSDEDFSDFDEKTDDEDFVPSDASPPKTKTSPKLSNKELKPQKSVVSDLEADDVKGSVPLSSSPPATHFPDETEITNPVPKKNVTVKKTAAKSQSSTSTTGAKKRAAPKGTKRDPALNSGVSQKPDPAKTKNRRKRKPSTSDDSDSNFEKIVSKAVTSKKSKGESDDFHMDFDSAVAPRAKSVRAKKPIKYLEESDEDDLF
row,Structure (SMILES),inhibition [%]
1,Oc1ccc(-c2cc(-c3ccccc3)cc(-c3ccccc3)n2)cc1,27.6
2,Oc1cccc(-c2cc(-c3ccccc3)nc(-c3ccsc3)c2)c1,52.6
3,Oc1cccc(-c2cc(-c3ccccc3)cc(-c3cccs3)n2)c1,53.8
4,Oc1ccc(-c2cc(-c3ccccc3)cc(-c3ccc(O)cc3)n2)cc1,76.8
5,Oc1ccc(-c2cc(-c3ccccc3)nc(-c3ccncc3)c2)cc1,8.4
6,Oc1ccccc1-c1cc(-c2ccccc2)cc(-c2ccccc2O)n1,42.7
7,Oc1ccc(-c2cc(-c3ccccc3)cc(-c3ccco3)n2)cc1,35.2
8,Oc1ccccc1-c1cc(-c2ccccc2)nc(-c2ccco2)c1,31.2

# Target: DNA topoisomerase 2-alpha (Homo sapiens) (UniProt P11388)
# Assay: Inhibition of human recombinant TOP2A-mediated relaxation of supercoiled Escherichia coli pBR322 DNA at 20 uM after 30 mins by transillumination
# Conditions: not given
# Method in brief: as §2
row,Structure (SMILES),inhibition [%]
1,Oc1cccc(-c2cc(-c3ccccc3)nc(-c3ccsc3)c2)c1,30.8
2,Oc1cccc(-c2cc(-c3ccccc3)cc(-c3cccs3)n2)c1,43.5
3,Oc1ccc(-c2cc(-c3ccccc3)cc(-c3ccc(O)cc3)n2)cc1,33.7
4,Oc1ccccc1-c1cc(-c2ccccc2)cc(-c2ccccc2O)n1,12.1
5,Oc1ccc(-c2cc(-c3ccccc3)cc(-c3ccco3)n2)cc1,10.2
6,Oc1ccccc1-c1cc(-c2ccccc2)nc(-c2ccco2)c1,3.1

# Target: T1, DNA topoisomerase 1 (Homo sapiens) (UniProt P11387)
# T1 sequence (whole entry): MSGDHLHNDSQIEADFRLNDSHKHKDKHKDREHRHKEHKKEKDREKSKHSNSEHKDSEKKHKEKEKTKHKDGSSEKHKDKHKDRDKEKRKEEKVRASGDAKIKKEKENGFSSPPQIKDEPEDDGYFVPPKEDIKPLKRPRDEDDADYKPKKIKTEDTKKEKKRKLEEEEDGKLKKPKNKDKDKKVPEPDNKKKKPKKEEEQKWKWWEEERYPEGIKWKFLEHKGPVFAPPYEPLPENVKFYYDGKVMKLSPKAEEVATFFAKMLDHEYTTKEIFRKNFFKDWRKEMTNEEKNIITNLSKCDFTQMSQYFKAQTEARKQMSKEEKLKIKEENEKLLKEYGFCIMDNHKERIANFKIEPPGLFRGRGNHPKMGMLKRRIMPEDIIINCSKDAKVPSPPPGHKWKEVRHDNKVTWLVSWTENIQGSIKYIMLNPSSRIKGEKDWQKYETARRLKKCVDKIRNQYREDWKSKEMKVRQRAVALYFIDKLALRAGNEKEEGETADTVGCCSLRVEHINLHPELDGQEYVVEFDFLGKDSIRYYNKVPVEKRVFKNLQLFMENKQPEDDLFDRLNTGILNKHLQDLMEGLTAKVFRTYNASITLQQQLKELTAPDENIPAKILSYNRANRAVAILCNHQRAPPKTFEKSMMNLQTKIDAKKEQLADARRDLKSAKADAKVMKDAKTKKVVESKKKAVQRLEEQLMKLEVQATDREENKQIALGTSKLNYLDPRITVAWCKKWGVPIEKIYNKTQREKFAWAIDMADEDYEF
# Assay: Inhibition of human recombinant TOP1-mediated relaxation of supercoiled Escherichia coli pBR322 DNA at 100 uM after 30 mins by transillumination
# Conditions: not given
# Method in brief: (§3)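 Relaxation assay: 100 ng supercoiled pBR322 with 0.4 units recombinant human topo I, ± compound (DMSO stocks 20 mM), 37 °C, 30 min. Buffer was 10 mM Tris–HCl pH 7.9, 150 mM NaCl, 0.1% BSA, 1 mM spermidine, 5% glycerol. Stopped with sarcosyl/bromophenol blue/glycerol, then 1% agarose gel in TAE at 15 V for 7 h. Ethidium bromide stain, UV transillumination, bands quantitated by densitometry.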
row,Structure (SMILES),inhibition [%]
1,Oc1ccc(-c2cc(-c3ccccc3)cc(-c3ccccc3)n2)cc1,52.9
2,Oc1cccc(-c2cc(-c3ccccc3)nc(-c3ccsc3)c2)c1,6.9
3,Oc1cccc(-c2cc(-c3ccccc3)cc(-c3cccs3)n2)c1,51.2
4,Oc1ccc(-c2cc(-c3ccccc3)cc(-c3ccc(O)cc3)n2)cc1,0.3
5,Oc1ccc(-c2cc(-c3ccccc3)nc(-c3ccncc3)c2)cc1,57.5
6,Oc1ccccc1-c1cc(-c2ccccc2)cc(-c2ccccc2O)n1,0
7,Oc1ccc(-c2cc(-c3ccccc3)cc(-c3ccco3)n2)cc1,18.6
8,Oc1ccccc1-c1cc(-c2ccccc2)nc(-c2ccco2)c1,1.5

# Target: T1, DNA topoisomerase 1 (Homo sapiens)
# Assay: Inhibition of human recombinant TOP1-mediated relaxation of supercoiled Escherichia coli pBR322 DNA at 20 uM after 30 mins by transillumination
# Conditions: not given
# Method in brief: as §3
row,Structure (SMILES),inhibition [%]
1,Oc1ccc(-c2cc(-c3ccccc3)cc(-c3ccccc3)n2)cc1,43.6
2,Oc1cccc(-c2cc(-c3ccccc3)nc(-c3ccsc3)c2)c1,3.2
3,Oc1cccc(-c2cc(-c3ccccc3)cc(-c3cccs3)n2)c1,5.8
4,Oc1ccc(-c2cc(-c3ccccc3)nc(-c3ccncc3)c2)cc1,5.8

# Test system: MDA-MB-231
# Assay: Cytotoxicity against human MDA-MB-231 cells after 2 days by automatic ELISA reader system
# Type: functional, cell-based
# Conditions: MDA-MB-231, 48 h
# Method in brief: as §1
row,Structure (SMILES),IC50 [µM]
1,Oc1ccc(-c2cc(-c3ccccc3)cc(-c3ccccc3)n2)cc1,1.3
2,COc1cccc2c1C(=O)c1c(O)c3c(c(O)c1C2=O)C[C@@](O)(C(=O)CO)C[C@@H]3O[C@H]1C[C@H](N)[C@H](O)[C@H](C)O1 [DOXORUBICIN HYDROCHLORIDE],0.4
3,Oc1cccc(-c2cc(-c3ccccc3)nc(-c3ccsc3)c2)c1,19
4,Oc1cccc(-c2cc(-c3ccccc3)cc(-c3cccs3)n2)c1,18.1
5,Oc1ccc(-c2cc(-c3ccccc3)cc(-c3ccc(O)cc3)n2)cc1,6.7
6,Oc1ccc(-c2cc(-c3ccccc3)nc(-c3ccncc3)c2)cc1,2.1
7,Oc1ccccc1-c1cc(-c2ccccc2)cc(-c2ccccc2O)n1,37.3
8,Oc1ccc(-c2cc(-c3ccccc3)cc(-c3ccco3)n2)cc1,1.4
9,Oc1ccccc1-c1cc(-c2ccccc2)nc(-c2ccco2)c1,4.6
10,CC[C@@]1(O)C(=O)OCc2c1cc1n(c2=O)Cc2cc3ccccc3nc2-1 [CAMPTOTHECIN],0.3

# Test system: HeLa
# Assay: Cytotoxicity against human HeLa cells after 2 days by automatic ELISA reader system
# Type: functional, cell-based
# Conditions: 48 h
# Method in brief: as §1
row,Structure (SMILES),IC50 [µM]
1,Oc1ccc(-c2cc(-c3ccccc3)cc(-c3ccccc3)n2)cc1,1.7
2,Oc1cccc(-c2cc(-c3ccccc3)nc(-c3ccsc3)c2)c1,14.9
3,Oc1cccc(-c2cc(-c3ccccc3)cc(-c3cccs3)n2)c1,17
4,Oc1ccc(-c2cc(-c3ccccc3)cc(-c3ccc(O)cc3)n2)cc1,3.3
5,Oc1ccc(-c2cc(-c3ccccc3)nc(-c3ccncc3)c2)cc1,1.6
6,Oc1ccccc1-c1cc(-c2ccccc2)cc(-c2ccccc2O)n1,14.8
7,Oc1ccc(-c2cc(-c3ccccc3)cc(-c3ccco3)n2)cc1,10.9
8,Oc1ccccc1-c1cc(-c2ccccc2)nc(-c2ccco2)c1,9.7
9,CC[C@@]1(O)C(=O)OCc2c1cc1n(c2=O)Cc2cc3ccccc3nc2-1 [CAMPTOTHECIN],0.4
